We go through 29 compounds from ChEMBL document CHEMBL1268892, “Antidotes to anthrax lethal factor intoxication. Part 1: Discovery of potent lethal factor inhibitors with in vivo efficacy” (Bioorg Med Chem Lett, 2010).

Structures are written as SMILES. Calls of active or inactive are those of the source. The rule behind the calls is not given here.

The target of one data set is T1, Lethal factor (Bacillus anthracis, UniProt P15917).
T1 sequence (P15917 whole entry): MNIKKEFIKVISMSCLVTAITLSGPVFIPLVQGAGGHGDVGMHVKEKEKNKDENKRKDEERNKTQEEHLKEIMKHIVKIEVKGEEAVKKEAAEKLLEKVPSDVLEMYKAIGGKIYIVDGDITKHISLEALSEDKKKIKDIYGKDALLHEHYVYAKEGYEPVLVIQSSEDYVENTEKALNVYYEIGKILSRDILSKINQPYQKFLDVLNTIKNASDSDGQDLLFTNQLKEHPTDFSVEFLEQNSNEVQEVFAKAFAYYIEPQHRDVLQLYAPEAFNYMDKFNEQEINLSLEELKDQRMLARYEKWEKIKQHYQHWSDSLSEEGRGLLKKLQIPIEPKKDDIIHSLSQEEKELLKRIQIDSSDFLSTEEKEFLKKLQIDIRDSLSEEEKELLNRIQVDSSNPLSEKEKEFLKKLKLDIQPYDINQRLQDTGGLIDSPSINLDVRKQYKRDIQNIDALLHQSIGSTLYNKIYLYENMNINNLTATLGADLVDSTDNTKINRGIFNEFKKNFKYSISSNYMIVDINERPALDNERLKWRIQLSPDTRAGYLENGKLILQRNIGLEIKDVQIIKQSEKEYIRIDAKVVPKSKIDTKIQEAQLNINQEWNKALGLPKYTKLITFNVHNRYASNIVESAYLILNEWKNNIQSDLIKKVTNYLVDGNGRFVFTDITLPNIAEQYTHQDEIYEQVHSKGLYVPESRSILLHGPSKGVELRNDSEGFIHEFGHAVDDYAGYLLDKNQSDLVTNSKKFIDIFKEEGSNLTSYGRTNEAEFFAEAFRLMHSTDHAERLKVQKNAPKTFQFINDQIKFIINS
Briefly: Inhibition of Bacillus anthracis lethal factor assessed as proteolysis using MCA-KKVYPYPME-Dap(Dnp)-NH2 peptide substrate by FRET assay. An outline of the steps: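 Purified LF at 0.5 nM final with 40 μM peptide substrate in 20 mM HEPES pH 7.4, 0.1% Tween-20, 0.5 mg/mL BSA. The reaction was started by adding enzyme and incubated 4 h at 23°C to reach a steady-state rate. Cleavage was read as fluorescence increase (λex 324 nm, λem 395 nm). Ki was fitted to the tight-binding equation. Values are means of three experiments.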

A short description of data set [1]: Lipophilicity, log D of the compound at pH 7.4. Type of data set: physicochemical. The following applies: buffer.
The nature of data set [2]: Solubility of the compound in 50% DNSO/PBS. The format is physicochemical. To be noted: 50% DMSO/PBS.
Data set [3] concerns Rattus norvegicus. In words: Inhibition of lethal factor-induced toxicity in Fischer 344 rat assessed as increase in median survival time at 5 mg/kg, iv relative to control. Type of data set: functional, organism-based. Set-up: dose 5 mg/kg.
Data set [4] relates to Rattus norvegicus. In words: Inhibition of lethal factor-induced toxicity in Fischer 344 rat assessed as increase in median survival time at 2.5 mg/kg, iv relative to control. Type of data set: functional, organism-based. Set-up: dose 2.5 mg/kg.

On to `CO[C@H](C[C@H](CCN1CCCC1)C(=O)NO)c1ccc(F)cc1`, for which, at Lethal factor, the Ki was 122 nM.

For the compound `CO[C@H](C[C@H](CCN(C)CCCc1ccccc1)C(=O)NO)c1ccc(F)cc1`, the Ki on Lethal factor came out at 42 nM. In data set [1], this compound showed a log distribution coefficient (logD) of less than 3. The solubility in data set [2] is greater than 5 µg/mL.

Regarding `Cc1cc(C(=O)NCCCC[C@@H](Nc2cc(C)c(F)c(C)c2)C(=O)NO)ccc1F`, the Ki on Lethal factor was 7.3 nM. In data set [1], this compound had a logD of less than 3. In data set [2], this compound showed a solubility greater than 5 µg/mL.

Regarding `COc1ccc(CNCCCC[C@@H](Nc2cc(C)c(F)c(C)c2)C(=O)NO)cc1`, the inhibition constant (Ki) at Lethal factor was found to be 0.44 nM. The compound also had a log distribution coefficient (logD) in data set [1] of less than 3. In addition, the solubility in data set [2] is greater than 5 µg/mL.

As for `CO[C@H](C[C@H](CCN(C)C)C(=O)NO)c1ccc(F)cc1`, the Ki on Lethal factor worked out at 96 nM. In data set [1], this compound displayed a log distribution coefficient (logD) of less than 3. The solubility in data set [2] is greater than 5 µg/mL.

In the case of `CO[C@H](C[C@H](CCN(C)CCCc1ccc(F)c(C)c1)C(=O)NO)c1ccc(F)cc1`, in data set [1], the logD is less than 3. Further, the solubility in data set [2] was greater than 5 µg/mL.

As to `CO[C@H](C[C@H](CCN1CCN(Cc2ccccc2)CC1)C(=O)NO)c1ccc(F)cc1`, the Ki at Lethal factor turned out to be 115 nM.

Consider `Cc1cc(CNCCCC[C@@H](Nc2cc(C)c(F)c(C)c2)C(=O)NO)ccc1F`, for which the logD in data set [1] is less than 3. In data set [2], this compound returned a solubility greater than 5 µg/mL. Also, the inhibition result in the data set on Rattus norvegicus [3] and in the data set on Rattus norvegicus [4] was “Active” in each case.

On to `CO[C@H](C[C@H](CCN1CCN(c2ccccc2)CC1)C(=O)NO)c1ccc(F)cc1`, for which, at Lethal factor, the Ki was determined as 151 nM.

Take `Cc1cc(N[C@H](CCCCNCc2ccc([N+](=O)[O-])cc2)C(=O)NO)cc(C)c1F`: the Ki at Lethal factor was determined as 0.3 nM. This compound showed a logD in data set [1] of less than 3. Further, the solubility in data set [2] was greater than 5 µg/mL.

For the compound `CO[C@H](C[C@H](CCN1CCN(CCc2ccccc2)CC1)C(=O)NO)c1ccc(F)cc1`, the inhibition constant Ki at Lethal factor is 118 nM.

For the compound `Cc1cc(N[C@H](CCCCNCCCc2ccc(F)cc2)C(=O)NO)cc(C)c1F`, the inhibitory constant (Ki) at Lethal factor was 1.3 nM. Moreover, the logD in data set [1] was less than 3. This compound also gave a solubility in data set [2] greater than 5 µg/mL.

In the case of `Cc1cc(NC(=O)NCCCC[C@@H](Nc2cc(C)c(F)c(C)c2)C(=O)NO)ccc1F`, on Lethal factor, the Ki was 9.3 nM. The compound further showed a log distribution coefficient (logD) in data set [1] of less than 3. Further, the solubility in data set [2] was greater than 5 µg/mL.

Turning to `Cc1cc(N[C@H](CCCCNCc2ccc(Cl)cc2)C(=O)NO)cc(C)c1F`, the Ki on Lethal factor was 1.1 nM. The compound also showed a pH-dependent lipophilicity (logD) in data set [1] of less than 3. In addition, in data set [2], the solubility is greater than 5 µg/mL.

`CO[C@H](C[C@H](CCN1CCOCC1)C(=O)NO)c1ccc(F)cc1`: the Ki on Lethal factor was found to be 350 nM.

As for `Cc1cc(N[C@H](CCCCNCc2ccccc2F)C(=O)NO)cc(C)c1F`, at Lethal factor, the inhibitory constant (Ki) amounted to 0.69 nM. Further, the logD in data set [1] was less than 3. This compound registered a solubility in data set [2] greater than 5 µg/mL.

As for `Cc1cc(N[C@H](CCCCNCc2ccc(C(C)(C)C)cc2)C(=O)NO)cc(C)c1F`, the Ki on Lethal factor was 1.4 nM. In data set [1], this compound had a logD of less than 3. In data set [2], the solubility is greater than 5 µg/mL.

Turning to `Cc1cc(S(=O)(=O)NCCCC[C@@H](Nc2cc(C)c(F)c(C)c2)C(=O)NO)ccc1F`, the Ki at Lethal factor amounted to 3.1 nM. The log distribution coefficient (logD) in data set [1] was less than 3. This compound also returned a solubility in data set [2] greater than 5 µg/mL.

Consider `CO[C@H](C[C@H](CCN1CCCC(Cc2ccc(F)cc2)C1)C(=O)NO)c1ccc(F)cc1` (stereo partly specified), for which, on Lethal factor, the inhibitory constant (Ki) was 33 nM. The same compound showed a log distribution coefficient (logD) in data set [1] of less than 3. Besides, the solubility in data set [2] was greater than 5 µg/mL.

As to `Cc1cc(N[C@H](CCCCNCc2cccc(F)c2)C(=O)NO)cc(C)c1F`, the Ki at Lethal factor amounted to 0.85 nM. In data set [1], this compound gave a logD of less than 3. Besides, the solubility in data set [2] is greater than 5 µg/mL.

Consider `Cc1ccc(CNCCCC[C@@H](Nc2cc(C)c(F)c(C)c2)C(=O)NO)cc1`, for which the inhibition constant (Ki) on Lethal factor is 0.41 nM. Also, in data set [1], the log distribution coefficient (logD) was less than 3. The solubility in data set [2] was greater than 5 µg/mL.

`Cc1cc(N[C@H](CCCCNCc2ccc(C(F)(F)F)cc2)C(=O)NO)cc(C)c1F`: the inhibitory constant (Ki) on Lethal factor came to 0.47 nM. In data set [1], this compound displayed a logD of less than 3. In data set [2], this compound showed a solubility greater than 5 µg/mL.

Take `CO[C@H](C[C@H](CCN(C)Cc1ccc(-c2ccc(F)c(C)c2)cc1)C(=O)NO)c1ccc(F)cc1`: at Lethal factor, the Ki was 135 nM.

Consider `Cc1cc(N[C@H](CCCCNCCc2ccc(F)cc2)C(=O)NO)cc(C)c1F`, for which the logD in data set [1] is less than 3. Moreover, the solubility in data set [2] is greater than 5 µg/mL.

For `CO[C@H](C[C@H](CCN1CCCCC1)C(=O)NO)c1ccc(F)cc1`, the inhibition constant Ki at Lethal factor stood at 230 nM.

For the compound `CO[C@H](C[C@H](CCN1CCNCC1)C(=O)NO)c1ccc(F)cc1`, the Ki on Lethal factor was 90 nM. The logD in data set [1] was less than 3. In data set [2], this compound had a solubility greater than 5 µg/mL.

`Cc1cc(N[C@H](CCCCNCc2ccc(F)cc2)C(=O)NO)cc(C)c1F` had a logD in data set [1] of less than 3. The compound further came in with a solubility in data set [2] greater than 5 µg/mL.

In the case of `CO[C@H](C[C@H](CCN1CCCC(CO)C1)C(=O)NO)c1ccc(F)cc1` (stereo partly specified), the inhibition constant Ki on Lethal factor turned out to be 99 nM. The logD in data set [1] is less than 3. Also, in data set [2], the solubility was greater than 5 µg/mL.

Turning to `Cc1cc(N[C@H](CCCCN)C(=O)NO)cc(C)c1F`, the Ki on Lethal factor worked out at 8.2 nM. Further, the logD in data set [1] is less than 3. The compound further yielded a solubility in data set [2] greater than 5 µg/mL.
